Data published in ChEMBL document CHEMBL1142244, “Cytotoxic constituents from the fruiting branches of Callicarpa americana collected in southern Florida” (J Nat Prod, 2007).
In brackets after ≈: the same amount, converted by molar mass.

Experiments:
[1] = (§1) Cytotoxicity against human TERT-RPE1 cells; type: cell-based; settings: TERT-RPE1 cells, read-out: ED50 (the source's name)
[2] = (§2) Cytotoxicity against human LNCaP cells; type: cell-based; settings: LNCaP cells, read-out: ED50 (the source's name)
[3] = (§3) Cytotoxicity against human Col2 cells; type: cell-based; settings: Col2 cells, read-out: ED50 (the source's name)
[4] = (§4) Cytotoxicity against human Lu1 cells; type: cell-based; settings: Lu1 cells, read-out: ED50 (the source's name)
[5] = (§5) Cytotoxicity against human HUVEC cells; type: cell-based; settings: HUVEC cells, read-out: ED50 (the source's name)
[6] = system: TERT-RPE1; assay: as §1; type: cell-based; settings: tert-rpe1
[7] = system: LNCaP; assay: as §2; type: cell-based; settings: lncap
[8] = system: Col2; assay: as §3; type: cell-based; settings: col2
[9] = system: Lu1; assay: as §4; type: cell-based; settings: lu1
[10] = system: MCF7; assay: (§6) Cytotoxicity against human MCF7 cells; type: cell-based; settings: mcf7
[11] = system: HUVEC; assay: as §5; type: cell-based; settings: huvec
[12] = as §6; type: cell-based; settings: MCF7 cells, read-out: ED50 (the source's name)
[13] = system: Lu1; assay: Cytotoxicity against human Lu1 cells xenografted in NCr nu/nu athymic mouse at 25 mg/kg, ip by hollow fiber assay; type: organism-based; set-up: dose 25 mg/kg, route intraperitoneal; settings: in vivo
In short: (§7)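 Female-unspecified NCr nu/nu athymic mice, five to six weeks old. LNCaP, Lu1 and MCF-7 cells were sealed in semi-porous hollow fibres and implanted at intraperitoneal and subcutaneous sites, each mouse carrying all three lines at both sites. Compound was given i.p. at 6.25, 12.5, 25 or 50 mg/kg, with three mice per dose group.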

[14] = system: LNCaP; assay: Cytotoxicity against human LNCaP cells xenografted in NCr nu/nu athymic mouse at 50 mg/kg, ip by hollow fiber assay; type: organism-based; set-up: dose 50 mg/kg, route intraperitoneal; settings: in vivo; in short: as §7
[15] = system: LNCaP; assay: Cytotoxicity against human LNCaP cells xenografted in NCr nu/nu athymic mouse at 12.5 mg/kg, ip by hollow fiber assay; type: organism-based; set-up: dose 12.5 mg/kg, route intraperitoneal; settings: in vivo; in short: as §7
[16] = system: LNCaP; assay: Cytotoxicity against human LNCaP cells xenografted in NCr nu/nu athymic mouse at 25 mg/kg, ip by hollow fiber assay; type: organism-based; set-up: dose 25 mg/kg, route intraperitoneal; settings: in vivo; in short: as §7
[17] = system: MCF7; assay: Cytotoxicity against human MCF7 cells xenografted in NCr nu/nu athymic mouse at 12.5 mg/kg, ip by hollow fiber assay; type: organism-based; set-up: dose 12.5 mg/kg, route intraperitoneal; settings: in vivo; in short: as §7
[18] = system: MCF7; assay: Cytotoxicity against human MCF7 cells xenografted in NCr nu/nu athymic mouse at 50 mg/kg, ip by hollow fiber assay; type: organism-based; set-up: dose 50 mg/kg, route intraperitoneal; settings: in vivo; in short: as §7
[19] = system: Lu1; assay: Cytotoxicity against human Lu1 cells xenografted in NCr nu/nu athymic mouse at 50 mg/kg, ip by hollow fiber assay; type: organism-based; set-up: dose 50 mg/kg, route intraperitoneal; settings: in vivo; in short: as §7
[20] = system: MCF7; assay: Cytotoxicity against human MCF7 cells xenografted in NCr nu/nu athymic mouse at 6.25 mg/kg, ip by hollow fiber assay; type: organism-based; set-up: dose 6.25 mg/kg, route intraperitoneal; settings: in vivo; in short: as §7
[21] = system: Lu1; assay: Cytotoxicity against human Lu1 cells xenografted in NCr nu/nu athymic mouse at 12.5 mg/kg, ip by hollow fiber assay; type: organism-based; set-up: dose 12.5 mg/kg, route intraperitoneal; settings: in vivo; in short: as §7
[22] = system: Lu1; assay: Cytotoxicity against human Lu1 cells xenografted in NCr nu/nu athymic mouse at 6.25 mg/kg, ip by hollow fiber assay; type: organism-based; set-up: dose 6.25 mg/kg, route intraperitoneal; settings: in vivo; in short: as §7
[23] = system: MCF7; assay: Cytotoxicity against human MCF7 cells xenografted in NCr nu/nu athymic mouse at 25 mg/kg, ip by hollow fiber assay; type: organism-based; set-up: dose 25 mg/kg, route intraperitoneal; settings: in vivo; in short: as §7
[24] = system: LNCaP; assay: Cytotoxicity against human LNCaP cells xenografted in NCr nu/nu athymic mouse at 6.25 mg/kg, ip by hollow fiber assay; type: organism-based; set-up: dose 6.25 mg/kg, route intraperitoneal; settings: in vivo; in short: as §7

Row | Structure (SMILES) | CC50 [2] [mg/L] | CC50 [4] [mg/L] | CC50 [5] [mg/L] | Activity [6] | Activity [7] | Activity [8] | Activity [9] | Activity [10] | Activity [11] | also measured
1 | COc1cc(O)c2c(=O)cc(-c3ccc(O)cc3)oc2c1 [GENKWANIN] | > 20 | > 20 | > 20 | – | – | – | – | – | – | CC50 [1]: 3.9 mg/L (≈ 13.7 µM); CC50 [3]: > 20 mg/L
2 | CO[C@@H]1OC(=O)C=C1[C@@H](O)C[C@@]1(C)[C@H](C)CC[C@@]2(C)C(C)=CCC[C@H]12 | – | – | – | Not Active | Not Active | Not Active | Not Active | Not Active | Not Active | –
3 | CC1(C)C(=O)CC[C@@]2(C)[C@H]1CC[C@@]13C[C@H](CC[C@@H]12)[C@@](O)(CO)C3 [CALLITERPENONE] | – | – | – | Not Active | Not Active | Not Active | Not Active | Not Active | Not Active | –
4 | COc1ccc(-c2cc(=O)c3c(O)cc(OC)cc3o2)cc1 | – | – | – | Not Active | Not Active | Not Active | Not Active | Not Active | Not Active | –
5 | COc1ccc(-c2cc(=O)c3c(O)c(OC)c(OC)cc3o2)cc1 [SALVIGENIN] | – | – | – | Not Active | Not Active | Not Active | Not Active | Not Active | Not Active | –
6 | CC1=CCC[C@@H]2[C@@](C)(/C=C/C3=CC(=O)O[C@H]3O)[C@H](C)CC[C@@]12C | 2.5 (≈ 7.9 µM) | 2.6 (≈ 8.22 µM) | 1.2 (≈ 3.79 µM) | – | – | – | – | – | – | CC50 [12]: 2.7 mg/L (≈ 8.53 µM)
7 | C=C1[C@@H](O)CC[C@@H]2[C@@](C)(C[C@H](O)C3=CC(=O)OC3)[C@H](C)CC[C@@]12C | – | – | – | Not Active | Not Active | Not Active | Not Active | Not Active | Not Active | –
8 | CC1=CCC[C@@H]2[C@@](C)(C[C@H](O)C3=CC(=O)O[C@H]3O)[C@H](C)CC[C@@]12C | 4.1 (≈ 12.3 µM) | 2.4 (≈ 7.18 µM) | 1.8 (≈ 5.38 µM) | – | – | – | – | – | – | CC50 [1]: 1.9 mg/L (≈ 5.68 µM); Activity [13]: Not Active; CC50 [3]: 2.3 mg/L (≈ 6.88 µM); Activity [14]: Not Active; Activity [15]: Not Active; Activity [16]: Not Active; Activity [17]: Not Active; Activity [18]: Not Active; Activity [19]: Not Active; Activity [20]: Not Active; Activity [21]: Not Active; Activity [22]: Not Active; Activity [23]: Not Active; Activity [24]: Not Active
9 | CC1=CCC[C@@H]2[C@@](C)(C[C@H](O)C3=CC(=O)OC3)[C@H](C)CC[C@@]12C | – | – | – | Not Active | Not Active | Not Active | Not Active | Not Active | Not Active | –
10 | CC1=CCC[C@@H]2[C@@](C)(CCC3=CC(=O)O[C@H]3O)[C@H](C)CC[C@@]12C | 3.3 (≈ 10.4 µM) | 3.7 (≈ 11.6 µM) | 4.1 (≈ 12.9 µM) | – | – | – | – | – | – | CC50 [12]: 3.5 mg/L (≈ 11 µM)
11 | CC1=C(C=O)C[C@@H]2[C@@](C)(CCC3=CC(=O)OC3O)[C@H](C)CC[C@@]12C (some centres not stated) | 4.5 (≈ 13.5 µM) | 8.7 (≈ 26.2 µM) | 9.8 (≈ 29.5 µM) | – | – | – | – | – | – | CC50 [1]: 1.9 mg/L (≈ 5.72 µM); CC50 [3]: 9 mg/L (≈ 27.1 µM); CC50 [12]: 3.9 mg/L (≈ 11.7 µM)
12 | C[C@@H]1CC[C@]2(C(=O)O)CC[C@]3(C)C(=CC[C@@H]4[C@@]5(C)C[C@@H](O)[C@@H](O)C(C)(C)[C@@H]5CC[C@]43C)[C@@H]2[C@]1(C)O [EUSCAPHIC ACID] | – | – | – | Not Active | Not Active | Not Active | Not Active | Not Active | Not Active | –
13 | C=C1[C@@H](O)CC[C@@H]2[C@@](C)(CCC3=CC(=O)O[C@H]3O)[C@H](C)CC[C@@]12C | – | – | – | Not Active | Not Active | Not Active | Not Active | Not Active | Not Active | –
14 | CC1=CCC[C@@H]2[C@@](C)(C[C@H](O)C3=CCOC3=O)[C@H](C)CC[C@@]12C | 3.3 (≈ 10.4 µM) | 2.9 (≈ 9.11 µM) | – | – | – | – | – | – | – | CC50 [12]: 2.8 mg/L (≈ 8.79 µM)
